Data as given in ChEMBL document CHEMBL3271938, “Podophyllotoxin analogs. 1. Synthesis and biological evaluation of certain trans-2-aryl-trans-6-hydroxymethyl-3-cyclohexenecarboxylic acid gamma-lactones as antimitotic agents” (1976).

Assays:
Tubulin (Bos taurus) [1] = target: T1, Tubulin (Bos taurus) (UniProt Q6B856+Q862L2+Q862F3); experiment: Displacement of [3H]colchicine from bovine brain tubulin at 100 uM after 90 mins by liquid scintillation counting in presence of 10 uM [3H]colchicine
Tubulin (Bos taurus) [2] = target: T1, Tubulin (Bos taurus); experiment: Displacement of [3H]colchicine from bovine brain tubulin at 20 uM after 90 mins by liquid scintillation counting in presence of […]
Tubulin (Bos taurus) [3] = target: T1, Tubulin (Bos taurus); experiment: Displacement of [3H]colchicine from bovine brain tubulin at 50 uM after 90 mins by liquid scintillation counting in presence of 10 uM [3H]colchicine
Tubulin (Bos taurus) [4] = target: T1, Tubulin (Bos taurus); experiment: Displacement of [3H]colchicine from bovine brain tubulin at 200 uM after 90 mins by liquid scintillation counting in presence of 10 uM [3H]colchicine
[5] = Inhibition of colony formation in BDF1 mouse bone marrow cells assessed as percentage of colony forming cell at 0.5 uM after 7 days by microscopic analysis relative to control; format: functional; parameters: scale not given: the % may be the effect or the level left
Summary of the method: (§1)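 Femoral marrow from female BDF1 mice (8-12 weeks) was dispersed and 1 × 10^5 cells plated in 1.0 ml of 0.3% agar. Medium was McCoy's 5A with supplements, 10^-4 M dithiothreitol, 10% fetal calf and 5% horse serum, plus L-cell CSF. Compound came from a 1 mM stock in Me2SO/EtOH saline, diluted serially 1:10. Incubated 7 days at 37°C under 12% CO2/8% O2; colonies counted microscopically as % of control.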

[6] = Inhibition of colony formation in BDF1 mouse bone marrow cells assessed as percentage of colony forming cell at 5 uM after 7 days by microscopic analysis relative to control; format: functional; parameters: scale not given: the % may be the effect or the level left; summary of the method: as §1
[7] = Inhibition of colony formation in BDF1 mouse bone marrow cells assessed as percentage of colony forming cell at 50 uM after 7 days by microscopic analysis relative to control; format: functional; parameters: scale not given: the % may be the effect or the level left; summary of the method: as §1
P815 [8] = experiment: Inhibition of colony formation in mouse P815 cells assessed as percentage of colony forming cell at 0.5 uM after 7 days by microscopic analysis relative to control; format: functional; parameters: scale not given: the % may be the effect or the level left
Summary of the method: (§2)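 P-815 mastocytoma cells, passaged in vitro, plated at 1 × 10^3 cells in 1.0 ml of 0.3% agar. Medium was McCoy's 5A with supplements, 10^-4 M dithiothreitol, 10% fetal calf and 5% horse serum. Compound came from a 1 mM stock in Me2SO/EtOH saline, diluted serially 1:10. Incubated 7 days at 37°C under 12% CO2/8% O2; colonies counted microscopically as % of control.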

P815 [9] = experiment: Inhibition of colony formation in mouse P815 cells assessed as percentage of colony forming cell at 5 uM after 7 days by microscopic analysis relative to control; format: functional; parameters: scale not given: the % may be the effect or the level left; summary of the method: as §2
P815 [10] = experiment: Inhibition of colony formation in mouse P815 cells assessed as percentage of colony forming cell at 50 uM after 7 days by microscopic analysis relative to control; format: functional; parameters: scale not given: the % may be the effect or the level left; summary of the method: as §2
Tubulin (Bos taurus) [11] = target: T1, Tubulin (Bos taurus); experiment: Displacement of [3H]colchicine from bovine brain tubulin at 10 uM after 90 mins by liquid scintillation counting in presence of 10 uM [3H]colchicine
Tubulin (Bos taurus) [12] = target: T1, Tubulin (Bos taurus); experiment: Displacement of [3H]colchicine from bovine brain tubulin at 40 uM after 90 mins by liquid scintillation counting in presence of 10 uM [3H]colchicine
Tubulin (Bos taurus) [13] = target: T1, Tubulin (Bos taurus); experiment: Displacement of [3H]colchicine from bovine brain tubulin at 60 uM after 90 mins by liquid scintillation counting in presence of 10 uM [3H]colchicine
[14] = Inhibition of colony formation in BDF1 mouse bone marrow cells assessed as percentage of colony forming cell at 5 nM after 7 days by microscopic analysis relative to control; format: functional; parameters: scale not given: the % may be the effect or the level left; summary of the method: as §1
[15] = Inhibition of colony formation in BDF1 mouse bone marrow cells assessed as percentage of colony forming cell at 50 nM after 7 days by microscopic analysis relative to control; format: functional; parameters: scale not given: the % may be the effect or the level left; summary of the method: as §1
P815 [16] = experiment: Inhibition of colony formation in mouse P815 cells assessed as percentage of colony forming cell at 5 nM after 7 days by microscopic analysis relative to control; format: functional; parameters: scale not given: the % may be the effect or the level left; summary of the method: as §2
P815 [17] = experiment: Inhibition of colony formation in mouse P815 cells assessed as percentage of colony forming cell at 50 nM after 7 days by microscopic analysis relative to control; format: functional; parameters: scale not given: the % may be the effect or the level left; summary of the method: as §2

| Structure (SMILES) | Activity (Tubulin (Bos taurus) [1]) [cpm] | Activity (Tubulin (Bos taurus) [2]) [cpm] | Activity (Tubulin (Bos taurus) [3]) [cpm] | Activity (Tubulin (Bos taurus) [4]) [cpm] | Activity [5] [%] | Activity [6] [%] | Activity [7] [%] | Activity (P815 [8]) [%] | Activity (P815 [9]) [%] | Activity (P815 [10]) [%] | Activity (Tubulin (Bos taurus) [11]) [cpm] | Activity (Tubulin (Bos taurus) [12]) [cpm] | Activity (Tubulin (Bos taurus) [13]) [cpm] | Activity [14] [%] | Activity [15] [%] | Activity (P815 [16]) [%] | Activity (P815 [17]) [%] |
| --- | --- | --- | --- | --- | --- | --- | --- | --- | --- | --- | --- | --- | --- | --- | --- | --- | --- |
| COc1cc([C@H]2C=CC[C@@H]3C(=O)OC[C@H]32)cc(OC)c1OC | 11500 | 9070 | 11900 | 8690 | 90 | 74 | 135 | 89 | 95 | 109 |  |  |  |  |  |  |  |
| O=C1OC[C@H]2CC=C[C@H](c3ccccc3)[C@@H]12 (relative stereo) | 13600 |  |  |  |  |  |  |  |  |  | 1320 | 12300 | 13900 |  |  |  |  |
| COc1cc([C@H]2C=CC[C@@H]3COC(=O)[C@H]32)cc(OC)c1OC (relative stereo) | 15200 |  |  |  | 35 | 105 | 75 | 84 | 42 | 9 | 17000 | 15500 | 14600 |  |  |  |  |
| O=C1OC[C@H]2CC=C[C@H](c3ccc4c(c3)OCO4)[C@H]12 | 19600 |  |  |  | 87 | 143 | 170 | 101 | 86 | 143 | 16000 | 20100 | 18200 |  |  |  |  |
| COc1cc([C@@H]2c3cc4c(cc3[C@H](O)[C@H]3COC(=O)[C@H]23)OCO4)cc(OC)c1OC [PODOFILOX] |  |  |  |  | 0 |  |  | 0 |  |  |  |  |  | 95 | 1 | 91 | 0 |
| O=C1OC[C@H]2CC=CC[C@H]12 | 14700 |  |  |  | 102 | 91 | 106 | 102 | 95 | 112 | 15500 | 14900 | 15200 |  |  |  |  |
| O=C1OC[C@H]2[C@@H]1CC=C[C@@H]2c1ccc2c(c1)OCO2 | 17000 |  |  |  | 103 | 105 | 121 | 71 | 98 | 106 | 19000 | 16700 | 17000 |  |  |  |  |
| O=C1OC[C@H]2[C@@H]1CC=C[C@@H]2c1ccccc1 (relative stereo) | 13100 |  |  |  |  |  |  |  |  |  | 15800 | 14800 | 5380 |  |  |  |  |
| O=C1OC[C@@H]2[C@@H]1CC=C[C@@H]2c1ccc2c(c1)OCO2 | 16700 |  |  |  | 104 | 135 | 166 | 100 | 61 | 169 | 17400 | 16700 | 15600 |  |  |  |  |
| O=C1OC[C@H]2CC=C[C@H](c3ccccc3)[C@H]12 | 15500 |  |  |  | 96 | 95 | 107 | 74 | 75 | 93 | 12200 | 15600 | 18500 |  |  |  |  |
| O=C1OC[C@H]2CC=CC[C@@H]12 | 14100 |  |  |  | 106 | 103 | 114 | 93 | 69 | 111 | 15800 | 16800 | 15900 |  |  |  |  |
| O=C1OC[C@H]2CC=C[C@H](c3ccc4c(c3)OCO4)[C@@H]12 | 12400 |  |  |  | 97 | 105 | 115 | 89 | 112 | 138 | 17600 | 17600 | 17300 |  |  |  |  |
| COc1cc([C@H]2C=CC[C@@H]3C(=O)OC[C@@H]32)cc(OC)c1OC (relative stereo) | 18200 |  |  |  | 75 | 73 | 55 | 81 | 89 | 178 | 18500 | 11600 | 18400 |  |  |  |  |
